Consider 68 compounds from PubChem BioAssay AID2805 (Sanford-Burnham Center for Chemical Genomics, 2010).

Among all 330,000 compounds or so, about 780 (0.24%) were called active.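 The calls were made as follows: active = activation factor of at least 2 at 20 µM; inactive = the rest.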 Shown is part of a subset that was picked to be rich in actives.

The assay has as its system intestinal alkaline phosphatase [Mus musculus]. As to the kind of experiment: activators of mouse IAP, primary screen, biochemical, luminescence, uHTS (AID 2805). The note with it: muIAP, CDP-Star luminescence, 30 min; at 10 µM; active compounds read high; 1 = vehicle-only enzyme signal, 0 = enzyme-free wells. The essentials:
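System: Mouse IAP enzyme | Also added: CDP-Star substrate | Dosing: Compounds dispensed in DMSO | Schedule: 30 min enzyme-substrate-compound incubation at room temperature | Technique: Chemiluminescence readout | Control set: DMSO-only wells and no-enzyme negative control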
`COc1ccc(N(C)C(=O)C2CCN(S(=O)(=O)c3cccc4nsnc34)CC2)cc1`: the activation factor is 0.954 (inactive).

For the compound `O=P(O)(CN1CCCCCC1)C1Cc2ccccc2C1`, the activation factor is 1.05 (inactive).

`S=c1nccc(-c2cc(Cl)sc2Cl)[nH]1`: the activation factor is 1.08 (inactive).

With `COc1cccc(C(=O)NCCSc2ccc(Br)cc2)c1`, the activation factor was 1.14 (inactive).

For the compound `O=C(NCc1ccccn1)Nc1ccc(Cl)cc1`, the activation factor is 1.1 (inactive).

Take `Cc1cccc(-c2oc3ccc(-c4ccc5c(c4)OCO5)cc3c2C#Cc2cncn2C)c1`: the activation factor is 0.937 (inactive).

As to `O=C(Cn1cnc2ccccc2c1=O)NCC1COc2ccccc2O1` (stereo not drawn), the activation factor is 0.99 (inactive).

Turning to `O=C(Nc1cnn(Cc2ccc(Cl)cc2)c1)C1CCCC1`, the activation factor is 0.956 (inactive).

On to `O=C(Nc1ccccc1)Nc1nnc(COc2ccccc2F)s1`, for which the activation factor was 0.892 (inactive).

Consider `Cc1ccc(C(=O)c2coc3ccc(O)c(CN(C)C)c23)cc1`, for which the activation factor is 1.09 (inactive).

As to `CCc1cc2c(=O)n(-c3ccccc3)c(SCC(=O)O)nc2s1`, the activation factor was 1.03 (inactive).

With `CCN(CC)c1nc(-c2ccccc2)cc(C(F)(F)F)c1C#N`, the activation factor is 0.949 (inactive).

For the compound `S=C(NCc1ccco1)NCc1ccccc1Cl`, the activation factor is 1.01 (inactive).

`CN(c1ccccc1)S(=O)(=O)c1cccc(NC(=O)Cc2c(F)cccc2Cl)c1`: the activation factor was 2.3 (active).

For `CC(NC(=S)Nc1ccc(OC(F)F)cc1)c1ccc(F)cc1` (stereo not drawn), the activation factor is 2.2 (active).

Turning to `CN1CCN(C(CNS(=O)(=O)c2cccs2)c2cccnc2)CC1` (stereo not drawn), the activation factor was 0.991 (inactive).

`O=CN1CCN(C(=O)c2ccc3c(c2)OCO3)CC1`: the activation factor was 1.06 (inactive).

Take `CN(CCc1ccccn1)C(=O)c1ccc(OC2CCN(CCc3ccccc3)CC2)cc1`: the activation factor is 1.07 (inactive).

On to `O=C(Nc1cccc(F)c1)NC1CCCCCCC1`, for which the activation factor is 2.46 (active).

With `COc1cc(OC)cc(-c2nc3ccccc3c(=O)n2NC(=O)c2cccnc2Cl)c1`, the activation factor was 0.962 (inactive).

`Cc1ccc(C(=O)N/C(=C\c2cn(C)c3ccccc23)C(=O)N2CCN(C)CC2)cc1`: the activation factor was 0.969 (inactive).

On to `O=C(NCc1ccccc1)c1ccc(S(=O)(=O)Nc2cccc(C(F)(F)F)c2)cc1`, for which the activation factor was 0.856 (inactive).

For the compound `O=C(Nc1ccc2c(c1)OCCO2)C(c1ccc(F)cc1)N1CCCCC1` (stereo not drawn), the activation factor is 1.07 (inactive).

As to `O=C(CSc1nnc(Cn2cnc3ccccc32)o1)c1ccccc1`, the activation factor was 0.997 (inactive).

On to `CC1CCCN(C(C(=O)Nc2ccc(C(C)C)cc2)c2ccc3c(c2)OCO3)C1` (stereo not drawn), for which the activation factor is 2.25 (active).

With `CS/C(=C\C(=O)c1ccco1)Nc1ccccc1Cl`, the activation factor is 0.883 (inactive).

Turning to `CCc1ccccc1N1CN(Cc2ccco2)CNC1=S`, the activation factor was 0.992 (inactive).

For `S=C(NCCCc1ccccc1)Nc1ccc(Br)cc1`, the activation factor was 2.09 (active).

For `CCCN(CC1COc2ccccc2O1)C(=S)Nc1ccc(C)cc1` (stereo not drawn), the activation factor is 1.14 (inactive).

Regarding `COc1cccc2c(C)c(C(=O)O)[nH]c12`, the activation factor is 0.981 (inactive).

As for `O=C(CN1CCN(Cc2ccccc2)CC1)Nc1ccc(F)c(F)c1`, the activation factor is 1.1 (inactive).

`Fc1ccccc1CNC(=S)Nc1ccc(Cl)cc1`: the activation factor was 2.42 (active).

`CN(C)C(=O)N1CCNCC1`: the activation factor was 0.933 (inactive).

As for `Cc1cc(C)cc(NC(=O)NC2CCCCCCC2)c1`, the activation factor is 4.34 (active).

Regarding `COc1ccc(OC)c(NC(=O)c2ccc3c(c2)CCN3S(C)(=O)=O)c1`, the activation factor is 0.846 (inactive).

On to `CC(=O)N(CC(O)CO)c1c(I)c(C(=O)NCC(O)CO)c(I)c(C(=O)NCC(O)CO)c1I` (stereo not drawn), for which the activation factor is 1.05 (inactive).

On to `CC(Sc1nnc(-c2ccccc2F)n1C1CC1)C(N)=O` (stereo not drawn), for which the activation factor was 1 (inactive).

With `COc1cc(NC(=S)NCc2ccc(S(N)(=O)=O)cc2)cc(OC)c1`, the activation factor is 1.06 (inactive).

With `CC(C)c1ccc(NC(=S)NC2CC3C=CC2C3)cc1` (stereo not drawn), the activation factor was 2.76 (active).

In the case of `Cc1cccc(NC(=S)NCCN(C2CCCCC2)C2CCCC2)c1`, the activation factor was 2.13 (active).

`S=C(Nc1ccc(Br)cc1)NC1CCN(Cc2ccccc2)CC1`: the activation factor is 1.46 (inactive).

`CCn1cc(CN2CCC(n3nccc3NC(=O)CCCc3ccccc3)CC2)c(C)n1`: the activation factor was 1.22 (inactive).

Take `Cc1cc(C(=O)NCCc2ccc(Cl)cc2)n(-c2ccccc2)n1`: the activation factor is 1.02 (inactive).

As to `COc1ccc(NC(=O)N(C)C[C@H]2Oc3ccc(NC(=O)C4CC4)cc3C(=O)N([C@H](C)CO)C[C@@H]2C)cc1`, the activation factor was 1.05 (inactive).

`COc1ccc(-c2nn(-c3ccccc3)cc2C(=O)Nc2nccs2)cc1OC`: the activation factor is 1 (inactive).

With `Cc1c(Cl)cccc1NC(=O)NCCCN1CCCC1=O`, the activation factor was 1.01 (inactive).

Take `O=C1CCC([N+](=O)[O-])C(c2ccccc2Br)N1` (stereo not drawn): the activation factor is 1.03 (inactive).

Take `Cc1cc(C)c(S(=O)(=O)c2ccccc2)c(OC(=O)c2c(F)cccc2Cl)n1`: the activation factor is 0.919 (inactive).

Regarding `COc1ccc(NC(=O)c2cc(-c3ccc(C)o3)nc3ccccc23)cc1`, the activation factor was 0.934 (inactive).

Take `CN(C)S(=O)(=O)c1cccc(NC(=S)NCc2ccc3c(c2)OCO3)c1`: the activation factor is 2.5 (active).

In the case of `c1ccc(-c2cc3c(NCC4COc5ccccc5O4)ncnc3s2)cc1` (stereo not drawn), the activation factor is 2.05 (active).

In the case of `O=C(Nc1cccc(-c2cccc(Cl)c2)c1)C1CCN(C2CCC2)CC1`, the activation factor is 6.17 (active).

In the case of `CCc1ccc(-n2c(SCc3cc(=O)n4cc(Br)ccc4n3)nc3[nH]ncc3c2=O)cc1`, the activation factor was 0.976 (inactive).

In the case of `O=C(NCc1ccc2c(c1)OCO2)C12CC3CC(CC(C3)C1)C2`, the activation factor was 0.999 (inactive).

For `Cc1ccccc1N1CCN(CCCN2C(=O)C3CCCCN3C2=O)CC1` (stereo not drawn), the activation factor was 1.05 (inactive).

For the compound `O=C(OCC1O[C@@H](OC(=O)c2cc(O)c(O)c(O)c2)[C@@H](OC(=O)c2cc(O)c(O)c(O)c2)[C@@H](OC(=O)c2cc(O)c(O)c(O)c2)[C@@H]1OC(=O)c1cc(O)c(O)c(O)c1)c1cc(O)c(O)c(O)c1` (stereo partly drawn), the activation factor is 0.831 (inactive).

With `O=C(NCc1cccnc1)c1cnc2ccccc2n1`, the activation factor was 0.965 (inactive).

In the case of `Cc1noc(C)c1CSc1nc2cc(S(=O)(=O)N3CCOCC3)ccc2o1`, the activation factor was 0.946 (inactive).

Regarding `CC(=O)c1cc(CN2CCC(C(=O)Nc3cccc(-c4cscn4)c3)CC2)cs1`, the activation factor was 1.08 (inactive).

For `Cc1ccccc1NC(=O)NCC1CCN(Cc2cccc(Cl)c2)CC1`, the activation factor is 1.72 (inactive).

In the case of `N#CC1=C(N)Oc2[nH]c(=S)[nH]c(=O)c2C12C(=O)Nc1ccccc12` (stereo not drawn), the activation factor was 1 (inactive).

Turning to `Cc1cc(C(F)(F)F)nn1CC(=O)N1CCCC1`, the activation factor was 1.12 (inactive).

In the case of `O=C(CSc1cccc[n+]1[O-])NCCCc1ccccc1`, the activation factor was 1.02 (inactive).

Turning to `Cc1cc(Nc2ccc(Br)cc2F)n2ncnc2n1`, the activation factor was 0.862 (inactive).

Consider `CSCC(=O)N1CCCC(C(=O)c2cc(F)ccc2F)C1` (stereo not drawn), for which the activation factor is 0.984 (inactive).

`O=C(NCCOc1ccccc1Cl)C(=O)Nc1ccccc1`: the activation factor is 0.98 (inactive).

Turning to `Cc1cccc(C)c1NC(=O)C1(N(C(=O)c2ccccn2)c2ccc(O)cc2)CCCCC1`, the activation factor was 1.01 (inactive).

Regarding `O=C(Cn1ncc2c3ccccc3n(Cc3ccccc3)c2c1=O)NCCCN1CCOCC1`, the activation factor is 0.993 (inactive).
